In brackets after ≈: the same amount, converted by molar mass.
What was measured:
Format in all cases: functional
[1] = test system: Enterococcus faecium; experiment: In vitro antibacterial activity against Streptococcus faecium ATCC 8043
Procedure, shortened: (§1)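 Agar dilution MIC: strains grown overnight in brain-heart infusion broth at 36 °C; test compound stock 2000 µg/mL serially diluted 2-fold into BHI agar for final 200 to 0.005 µg/mL; plates inoculated with about 10⁴ organisms, incubated 36 °C for 18 h. MIC (µg/mL) taken as lowest concentration giving no visible growth; ciprofloxacin run side by side as reference.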

[2] = test system: Pseudomonas aeruginosa; experiment: In vitro antibacterial activity against Pseudomonas aeruginosa 5007; procedure, shortened: as §1
[3] = test system: Staphylococcus aureus; experiment: In vitro antibacterial activity against Staphylococcus aureus 45; procedure, shortened: as §1
[4] = test system: Streptococcus equinus; experiment: In vitro antibacterial activity against Streptococcus bovis A5169; procedure, shortened: as §1
[5] = test system: Klebsiella pneumoniae; experiment: In vitro antibacterial activity against Klebsiella pneumoniae 8045; procedure, shortened: as §1
[6] = test system: Staphylococcus epidermidis; experiment: In vitro antibacterial activity against Staphylococcus epidermidis 3519; procedure, shortened: as §1
[7] = test system: Streptococcus agalactiae; experiment: In vitro antibacterial activity against Streptococcus agalactiae CMS 508; procedure, shortened: as §1
[8] = test system: Acinetobacter; experiment: In vitro antibacterial activity against Acinetobacter CMX 669; procedure, shortened: as §1
[9] = test system: Pseudomonas aeruginosa; experiment: In vitro antibacterial activity against Pseudomonas aeruginosa K799/WT; procedure, shortened: as §1
[10] = test system: Staphylococcus aureus; experiment: In vitro antibacterial activity against Staphylococcus aureus A5177; procedure, shortened: as §1
[11] = test system: Staphylococcus aureus; experiment: In vitro antibacterial activity against Staphylococcus aureus CMX 686B; procedure, shortened: as §1
[12] = test system: Escherichia coli; experiment: In vitro antibacterial activity against Escherichia coli Juhl; procedure, shortened: as §1
[13] = test system: Streptococcus pyogenes; experiment: In vitro antibacterial activity against Streptococcus pyogenes 930; procedure, shortened: as §1
[14] = test system: Staphylococcus aureus; experiment: In vitro antibacterial activity against Staphylococcus aureus ATCC 6538P; procedure, shortened: as §1
[15] = test system: Klebsiella aerogenes; experiment: In vitro antibacterial activity against Enterobacter aerogenes ATCC 13048; procedure, shortened: as §1

Row | Compound | MIC [1] | MIC [2] | MIC [3] | MIC [4] | MIC [5] | MIC [6] | MIC [7] | MIC [8] | MIC [9] | MIC [10] | MIC [11] | MIC [12] | MIC [13] | MIC [14] | MIC [15]
1 | CCn1cc(C(=O)O)c(=O)c2cc(F)c(C3=NCCCO3)cc21 | > 100 µg/mL | > 100 µg/mL | > 100 µg/mL | > 100 µg/mL | 25 µg/mL (≈ 78.5 µM) | > 100 µg/mL | > 100 µg/mL | > 100 µg/mL | > 100 µg/mL | > 100 µg/mL | 50 µg/mL (≈ 157 µM) | 50 µg/mL (≈ 157 µM) | > 100 µg/mL | 50 µg/mL (≈ 157 µM) | > 100 µg/mL
2 | CCn1cc(C(=O)O)c(=O)c2cc(F)c(C3=NCCO3)cc21 | > 100 µg/mL | > 100 µg/mL | 50 µg/mL (≈ 164 µM) | > 100 µg/mL | 6.2 µg/mL (≈ 20.4 µM) | 50 µg/mL (≈ 164 µM) | > 100 µg/mL | 50 µg/mL (≈ 164 µM) | > 100 µg/mL | 25 µg/mL (≈ 82.2 µM) | 12.5 µg/mL (≈ 41.1 µM) | 12.5 µg/mL (≈ 41.1 µM) | > 100 µg/mL | 25 µg/mL (≈ 82.2 µM) | 12.5 µg/mL (≈ 41.1 µM)
3 | CCn1cc(C(=O)O)c(=O)c2cc(F)c(C(=O)NCCO)cc21 | > 100 µg/mL | > 100 µg/mL | > 100 µg/mL | > 100 µg/mL | 50 µg/mL (≈ 155 µM) | > 100 µg/mL | > 100 µg/mL | > 100 µg/mL | > 100 µg/mL | > 100 µg/mL | > 100 µg/mL | 50 µg/mL (≈ 155 µM) | > 100 µg/mL | > 100 µg/mL | > 100 µg/mL
4 | O=C(O)c1cn(C2CC2)c2cc(N3CCNCC3)c(F)cc2c1=O [CIPROFLOXACIN] | 0.39 µg/mL (≈ 1.18 µM) | 0.2 µg/mL (≈ 0.604 µM) | 1.56 µg/mL (≈ 4.71 µM) | 1.56 µg/mL (≈ 4.71 µM) | 0.02 µg/mL (≈ 0.0604 µM) | 0.39 µg/mL (≈ 1.18 µM) | 0.39 µg/mL (≈ 1.18 µM) | 0.78 µg/mL (≈ 2.35 µM) | 0.2 µg/mL (≈ 0.604 µM) | 0.39 µg/mL (≈ 1.18 µM) | 0.2 µg/mL (≈ 0.604 µM) |  | 0.39 µg/mL (≈ 1.18 µM) | 0.1 µg/mL (≈ 0.302 µM) | 0.05 µg/mL (≈ 0.151 µM)
5 | CCn1cc(C(=O)O)c(=O)c2cc(F)c(C3=NC(C)(C)CO3)cc21 | > 100 µg/mL | > 100 µg/mL | 100 µg/mL (≈ 301 µM) | > 100 µg/mL | 100 µg/mL (≈ 301 µM) | 50 µg/mL (≈ 150 µM) | > 100 µg/mL | > 100 µg/mL | > 100 µg/mL | 25 µg/mL (≈ 75.2 µM) | 12.5 µg/mL (≈ 37.6 µM) | > 100 µg/mL | > 100 µg/mL | 25 µg/mL (≈ 75.2 µM) | > 100 µg/mL
6 | CCn1cc(C(=O)O)c(=O)c2cc(F)c(C(=O)O)cc21 | > 100 µg/mL | > 100 µg/mL | > 100 µg/mL | > 100 µg/mL | > 100 µg/mL | > 100 µg/mL | > 100 µg/mL | > 100 µg/mL | > 100 µg/mL | > 100 µg/mL | > 100 µg/mL | > 100 µg/mL | > 100 µg/mL | > 100 µg/mL | > 100 µg/mL

Other lines, results leading:

Row | MIC [1] | MIC [2] | MIC [3] | MIC [4] | MIC [5] | MIC [6] | MIC [7] | MIC [8] | MIC [9] | MIC [10] | MIC [11] | MIC [12] | MIC [13] | MIC [14] | MIC [15] | Compound
7 | 100 µg/mL (≈ 316 µM) | 50 µg/mL (≈ 158 µM) | 3.1 µg/mL (≈ 9.8 µM) | 100 µg/mL (≈ 316 µM) | 3.1 µg/mL (≈ 9.8 µM) | 3.1 µg/mL (≈ 9.8 µM) | 50 µg/mL (≈ 158 µM) | 12.5 µg/mL (≈ 39.5 µM) | 50 µg/mL (≈ 158 µM) | 3.1 µg/mL (≈ 9.8 µM) | 0.78 µg/mL (≈ 2.47 µM) | 6.2 µg/mL (≈ 19.6 µM) | 100 µg/mL (≈ 316 µM) | 1.56 µg/mL (≈ 4.93 µM) | 50 µg/mL (≈ 158 µM) | CCn1cc(C(=O)O)c(=O)c2cc(F)c(-c3coc(C)n3)cc21
8 | > 100 µg/mL | > 100 µg/mL | 25 µg/mL (≈ 82.7 µM) | > 100 µg/mL | 6.2 µg/mL (≈ 20.5 µM) | 12.5 µg/mL (≈ 41.4 µM) | > 100 µg/mL | 50 µg/mL (≈ 165 µM) | 100 µg/mL (≈ 331 µM) | 12.5 µg/mL (≈ 41.4 µM) | 6.2 µg/mL (≈ 20.5 µM) | 12.5 µg/mL (≈ 41.4 µM) | > 100 µg/mL | 6.2 µg/mL (≈ 20.5 µM) | 12.5 µg/mL (≈ 41.4 µM) | CCn1cc(C(=O)O)c(=O)c2cc(F)c(-c3cocn3)cc21
9 | > 100 µg/mL | > 100 µg/mL | 50 µg/mL (≈ 158 µM) | > 100 µg/mL | 25 µg/mL (≈ 78.8 µM) | 50 µg/mL (≈ 158 µM) | 100 µg/mL (≈ 315 µM) | > 100 µg/mL | > 100 µg/mL | 25 µg/mL (≈ 78.8 µM) | 12.5 µg/mL (≈ 39.4 µM) | 50 µg/mL (≈ 158 µM) | 100 µg/mL (≈ 315 µM) | 12.5 µg/mL (≈ 39.4 µM) | 50 µg/mL (≈ 158 µM) | CCn1cc(C(=O)O)c(=O)c2cc(F)c(-c3coc(N)n3)cc21
10 | > 100 µg/mL | > 100 µg/mL | 1.56 µg/mL (≈ 4.95 µM) | > 100 µg/mL | 6.2 µg/mL (≈ 19.7 µM) | 1.56 µg/mL (≈ 4.95 µM) | 50 µg/mL (≈ 159 µM) | 25 µg/mL (≈ 79.3 µM) | > 100 µg/mL | 1.56 µg/mL (≈ 4.95 µM) | 0.78 µg/mL (≈ 2.47 µM) | 12.5 µg/mL (≈ 39.6 µM) | 50 µg/mL (≈ 159 µM) | 1.56 µg/mL (≈ 4.95 µM) | 12.5 µg/mL (≈ 39.6 µM) | CCn1cc(C(=O)O)c(=O)c2cc(F)c(-c3ccc(C)o3)cc21
11 | > 100 µg/mL | > 100 µg/mL | 50 µg/mL | > 100 µg/mL | 12.5 µg/mL | 50 µg/mL | 50 µg/mL | > 100 µg/mL | > 100 µg/mL | 25 µg/mL | 12.5 µg/mL | 25 µg/mL | 50 µg/mL | 12.5 µg/mL | 50 µg/mL | CCn1cc(C(=O)O)c(=O)c2cc(F)c(-c3c[nH]cn3)cc21.Cl

Source: ChEMBL document CHEMBL1125111, “The synthesis and antibacterial activities of quinolones containing five- and six-membered heterocyclic substituents at the 7-position” (1990)
